Test results: ChEMBL document CHEMBL3098028, “Synthesis and in vitro and in vivo pharmacological evaluation of new 4-aminoquinoline-based compounds” (ACS Med Chem Lett, 2013); call rule not given here
Converted amounts (≈) assume the structure as drawn.

Columns and labels:
[1] = tested on: Liver microsome; assay: Drug metabolism in rat liver microsomes assessed as 4-(2-((1-tert-butyl-1H-tetrazol-5-yl)(4-chlorophenyl)methylamino)ethylamino)-7-chloroquinoline 1-oxide level at 5 uM after 1 hr by LC-MS/MS analysis; format: ADME
[2] = target: T1, Cytochrome P450 2A6 (Homo sapiens, UniProt P11509); assay: Inhibition of CYP2A6 in human liver microsomes assessed as coumarin 7-hydroxylation after 20 mins by LC-MS/MS analysis; format: ADME
T1 sequence (P11509 whole entry): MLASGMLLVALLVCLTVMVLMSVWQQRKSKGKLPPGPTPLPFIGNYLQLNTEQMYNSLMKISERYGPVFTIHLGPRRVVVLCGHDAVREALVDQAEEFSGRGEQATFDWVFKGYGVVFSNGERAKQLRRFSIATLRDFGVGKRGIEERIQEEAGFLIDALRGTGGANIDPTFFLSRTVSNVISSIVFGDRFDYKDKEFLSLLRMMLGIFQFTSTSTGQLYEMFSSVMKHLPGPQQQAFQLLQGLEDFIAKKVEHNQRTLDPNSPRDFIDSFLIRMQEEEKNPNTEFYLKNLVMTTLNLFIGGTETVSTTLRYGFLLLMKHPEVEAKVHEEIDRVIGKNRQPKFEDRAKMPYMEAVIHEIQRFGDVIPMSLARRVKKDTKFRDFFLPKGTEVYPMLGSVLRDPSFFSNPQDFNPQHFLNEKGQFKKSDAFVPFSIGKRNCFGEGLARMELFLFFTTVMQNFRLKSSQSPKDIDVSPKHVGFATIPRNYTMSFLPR

[3] = tested on: Plasmodium falciparum; assay: Antiplasmodial activity against chloroquine-sensitive Plasmodium falciparum 3D7 after 24 hrs by [3H]hypoxanthine incorporation assay; format: functional, organism-based
How it was run: (§1)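 Antiplasmodial testing was done at the Swiss Tropical and Public Health Institute. Chloroquine, the reference drug, was tested as its diphosphate salt.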

[4] = tested on: Mus musculus; assay: AUC (0 to infinity) in C57BL/6 mouse at 40 mg/kg, po; format: ADME, organism-based, Plasma; design: time infinity, dose 40 mg/kg, route oral; conditions: in vivo
How it was run: (§2)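 Healthy male C57/BL6 mice received a single intravenous dose (2.5 or 5.0 mg/kg) or oral dose (20 or 40 mg/kg). Plasma concentrations were followed over time to give AUC0-∞ in min·μmol/L, alongside t1/2, CL, Vd, Vss, Cmax, Tmax and oral bioavailability. Values are means of five animals.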

[5] = tested on: Plasmodium falciparum; assay: Antiplasmodial activity against chloroquine-resistant Plasmodium falciparum W2 after 24 hrs by [3H]hypoxanthine incorporation assay; format: functional, organism-based; how it was run: as §1
[6] = tested on: Mus musculus; assay: AUC (0 to infinity) in C57BL/6 mouse at 20 mg/kg, po; format: ADME, organism-based, Plasma; design: time infinity, dose 20 mg/kg, route oral; conditions: in vivo; how it was run: as §2
[7] = tested on: Liver microsome; assay: Drug metabolism in human liver microsomes assessed as 4-(2-((1-tert-butyl-1H-tetrazol-5-yl)(4-chlorophenyl)methylamino)ethylamino)-7-chloroquinoline 1-oxide level at 5 uM after 1 hr by LC-MS/MS analysis; format: ADME
[8] = Drug metabolism in hepatocytes (unknown origin) assessed as 4-(2-((1-tert-butyl-1H-tetrazol-5-yl)(4-chlorophenyl)methylamino)ethylamino)-7-chloroquinoline 1-oxide level at 5 uM after 6 hrs by LC-MS/MS analysis; format: ADME, cell-based, Hepatocyte
[9] = Kinetic solubility of the compound in phosphate buffered saline at pH 7.4 after 2 hrs by HPLC analysis; format: physicochemical; conditions: read-out: Kinetic_solubility
[10] = target: Cytochrome P450 3A4 (Homo sapiens, UniProt P08684); assay: Inhibition of CYP3A4 in human liver microsomes assessed as midazolam 1'-hydroxylation and testosterone 6beta-hydroxylation after 20 mins by LC-MS/MS analysis; format: ADME
Sequence of Cytochrome P450 3A4 (P08684 whole entry): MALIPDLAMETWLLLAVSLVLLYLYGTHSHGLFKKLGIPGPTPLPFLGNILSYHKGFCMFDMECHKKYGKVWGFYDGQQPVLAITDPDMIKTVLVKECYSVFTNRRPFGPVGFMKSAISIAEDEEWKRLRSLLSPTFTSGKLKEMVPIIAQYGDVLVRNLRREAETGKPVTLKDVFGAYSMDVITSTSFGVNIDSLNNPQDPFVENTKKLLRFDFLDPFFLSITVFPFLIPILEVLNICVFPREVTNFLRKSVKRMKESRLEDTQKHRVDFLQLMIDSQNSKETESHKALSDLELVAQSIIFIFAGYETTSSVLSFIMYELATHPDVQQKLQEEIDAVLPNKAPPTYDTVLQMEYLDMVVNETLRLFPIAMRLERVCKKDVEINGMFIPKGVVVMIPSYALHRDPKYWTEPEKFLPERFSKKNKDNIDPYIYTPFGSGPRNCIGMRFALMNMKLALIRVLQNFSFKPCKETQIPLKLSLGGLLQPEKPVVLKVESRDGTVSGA

[11] = tested on: CHO; assay: Cytotoxicity against CHO cells; format: cell-based; conditions: Cricetulus griseus
[12] = Kinetic solubility of the compound in 0.01 M HCl at pH 2 after 2 hrs by HPLC analysis; format: physicochemical; conditions: read-out: Kinetic_solubility
[13] = Drug metabolism in hepatocytes (unknown origin) assessed as 2-(5-((4-chlorophenyl)(2-(7-chloroquinolin-4-ylamino)ethylamino)methyl)-1H-tetrazol-1-yl)-2-methylpropan-1-ol level at 5 uM after 6 hrs by LC-MS/MS analysis; format: ADME, cell-based, Hepatocyte
[14] = target: T2, Cytochrome P450 2B6 (Homo sapiens, UniProt P20813); assay: Inhibition of CYP2B6 in human liver microsomes assessed as bupropion hydroxylation after 20 mins by LC-MS/MS analysis; format: ADME
T2 sequence (P20813 whole entry): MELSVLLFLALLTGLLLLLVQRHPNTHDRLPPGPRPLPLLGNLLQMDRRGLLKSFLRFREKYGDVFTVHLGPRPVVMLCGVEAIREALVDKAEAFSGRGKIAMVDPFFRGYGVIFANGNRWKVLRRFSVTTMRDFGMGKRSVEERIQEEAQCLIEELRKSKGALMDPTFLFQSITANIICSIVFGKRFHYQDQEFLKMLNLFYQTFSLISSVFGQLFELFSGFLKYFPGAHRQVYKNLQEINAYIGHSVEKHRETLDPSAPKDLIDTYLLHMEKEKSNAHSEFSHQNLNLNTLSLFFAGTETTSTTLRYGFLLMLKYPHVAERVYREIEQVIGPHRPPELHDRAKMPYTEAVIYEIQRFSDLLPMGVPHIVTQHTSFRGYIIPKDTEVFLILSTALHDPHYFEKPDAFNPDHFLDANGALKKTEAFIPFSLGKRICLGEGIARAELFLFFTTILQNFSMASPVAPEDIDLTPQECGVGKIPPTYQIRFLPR

[15] = target: Cytochrome P450 2E1 (Homo sapiens, UniProt P05181); assay: Inhibition of CYP2E1 in human liver microsomes assessed as chlorzoxazone 6-hydroxylation after 20 mins by LC-MS/MS analysis; format: ADME
Sequence of Cytochrome P450 2E1 (P05181 whole entry): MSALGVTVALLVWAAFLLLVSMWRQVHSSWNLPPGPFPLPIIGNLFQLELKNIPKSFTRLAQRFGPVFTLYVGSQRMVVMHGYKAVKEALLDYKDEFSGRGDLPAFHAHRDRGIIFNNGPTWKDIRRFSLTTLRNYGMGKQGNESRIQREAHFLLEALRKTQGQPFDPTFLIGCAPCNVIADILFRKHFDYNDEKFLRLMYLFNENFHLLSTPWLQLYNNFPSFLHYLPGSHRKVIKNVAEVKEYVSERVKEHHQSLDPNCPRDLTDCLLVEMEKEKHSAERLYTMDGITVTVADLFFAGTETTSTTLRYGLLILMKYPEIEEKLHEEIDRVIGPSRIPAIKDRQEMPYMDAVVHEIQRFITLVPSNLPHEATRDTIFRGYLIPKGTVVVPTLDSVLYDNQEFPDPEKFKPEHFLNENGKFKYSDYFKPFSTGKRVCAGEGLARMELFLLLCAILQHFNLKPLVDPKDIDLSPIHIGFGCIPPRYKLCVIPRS

[16] = target: Cytochrome P450 2C9 (Homo sapiens, UniProt P11712); assay: Inhibition of CYP2C9 in human liver microsomes assessed as diclofenac 4'-hydroxylation after 20 mins by LC-MS/MS analysis; format: ADME
Sequence of Cytochrome P450 2C9 (P11712 whole entry): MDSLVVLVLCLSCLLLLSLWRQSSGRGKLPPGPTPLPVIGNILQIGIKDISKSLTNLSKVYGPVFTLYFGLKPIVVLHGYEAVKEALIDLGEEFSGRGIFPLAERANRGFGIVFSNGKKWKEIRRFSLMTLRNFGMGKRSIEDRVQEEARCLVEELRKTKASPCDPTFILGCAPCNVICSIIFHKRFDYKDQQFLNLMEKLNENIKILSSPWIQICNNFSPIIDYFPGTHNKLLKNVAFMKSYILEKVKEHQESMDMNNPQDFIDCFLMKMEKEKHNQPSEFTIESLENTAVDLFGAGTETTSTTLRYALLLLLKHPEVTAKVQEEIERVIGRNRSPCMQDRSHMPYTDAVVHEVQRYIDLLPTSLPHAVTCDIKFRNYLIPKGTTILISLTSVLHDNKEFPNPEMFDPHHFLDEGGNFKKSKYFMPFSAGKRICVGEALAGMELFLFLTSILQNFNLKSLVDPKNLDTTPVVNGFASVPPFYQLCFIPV

[17] = tested on: Mus musculus; assay: AUC (0 to infinity) in C57BL/6 mouse at 5 mg/kg, iv; format: ADME, organism-based, Plasma; design: dose 5 mg/kg, route intravenous, time infinity; conditions: in vivo; how it was run: as §2
[18] = tested on: Liver microsome; assay: Drug metabolism in rat liver microsomes assessed as 2-(5-((4-chlorophenyl)(2-(7-chloroquinolin-4-ylamino)ethylamino)methyl)-1H-tetrazol-1-yl)-2-methylpropan-1-ol level at 5 uM after 1 hr by LC-MS/MS analysis; format: ADME
[19] = target: Cytochrome P450 2D6 (Homo sapiens, UniProt P10635); assay: Inhibition of CYP2D6 in human liver microsomes assessed as bufuralol 1'-hydroxylation after 20 mins by LC-MS/MS analysis; format: ADME
Sequence of Cytochrome P450 2D6 (P10635 whole entry): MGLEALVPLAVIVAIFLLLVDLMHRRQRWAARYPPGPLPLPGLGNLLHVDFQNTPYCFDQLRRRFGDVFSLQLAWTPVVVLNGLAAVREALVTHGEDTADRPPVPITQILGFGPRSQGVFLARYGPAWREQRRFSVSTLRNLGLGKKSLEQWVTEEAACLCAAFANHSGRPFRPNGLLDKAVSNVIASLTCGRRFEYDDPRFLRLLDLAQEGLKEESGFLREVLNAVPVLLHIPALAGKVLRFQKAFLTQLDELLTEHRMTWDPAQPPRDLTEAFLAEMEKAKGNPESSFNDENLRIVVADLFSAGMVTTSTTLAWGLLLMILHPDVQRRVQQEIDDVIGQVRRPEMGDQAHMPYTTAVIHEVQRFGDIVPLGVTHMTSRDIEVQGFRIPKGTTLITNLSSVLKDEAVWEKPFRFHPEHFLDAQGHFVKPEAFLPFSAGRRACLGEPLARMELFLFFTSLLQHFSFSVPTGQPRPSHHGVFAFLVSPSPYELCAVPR

[20] = tested on: Liver microsome; assay: Drug metabolism in human liver microsomes assessed as 2-(5-((4-chlorophenyl)(2-(7-chloroquinolin-4-ylamino)ethylamino)methyl)-1H-tetrazol-1-yl)-2-methylpropan-1-ol level at 5 uM after 1 hr by LC-MS/MS analysis; format: ADME

Compound: CC(C)(C)n1nnnc1C(NCCNc1ccnc2cc(Cl)ccc12)c1ccc(Cl)cc1 (stereo not given)
- Drug metabolism [1]: Active
- IC50 [2]: > 20 µM
- IC50 [3]: 0.002 µM
- AUC [4]: 541 µmol·min/L
- IC50 [5]: 0.0255 µM
- AUC [6]: 222 µmol·min/L
- Drug metabolism [7]: Active
- Drug metabolism [8]: Active
- solubility kinetic at 2 h [9]: 6.88 µM (≈ 3.24 µg/mL)
- IC50 [10]: 0.08 µM
- IC50 [11]: 97.8 µM
- solubility kinetic at 2 h [12]: > 200 µM
- Drug metabolism [13]: Active
- IC50 [14]: > 20 µM
- IC50 [15]: > 20 µM
- IC50 [16]: 8.91 µM
- AUC [17]: 221 µmol·min/L
- Drug metabolism [18]: Active
- IC50 [19]: 4 µM
- Drug metabolism [20]: Active
